ChEMBL document CHEMBL4219177, “Synthesis and evaluation of the antibacterial activities of aryl substituted dihydrotriazine derivatives” (Bioorg Med Chem Lett, 2018)
Converted amounts (≈) assume the structure as drawn.

How the values were obtained:
Staphylococcus aureus [1] = assay: Antibacterial activity against quinolone-resistant Staphylococcus aureus isolate CCARM 3505 after 24 hrs by two-fold serial dilution method; format: functional; settings: isolate CCARM 3505, 24 h
Summary of the method: (§1)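 Broth microdilution MIC. Bacteria were grown to mid-log phase in Mueller-Hinton broth, diluted 1000-fold, and inoculated at 10^5 CFU/mL. Compounds in DMSO (final ≤0.05%) were tested as two-fold serial dilutions from 64 to 0.25. Plates were incubated 24 h at 37 °C and growth read as absorbance at 650 nm. MIC = concentration completely inhibiting growth. Experiments were run three times.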

Streptococcus mutans = assay: Antibacterial activity against Streptococcus mutans 3289 after 24 hrs by two-fold serial dilution method; format: functional; settings: Streptococcus mutans, 3289, 24 h
Candida albicans = assay: Antifungal activity against Candida albicans 7535 after 24 hrs by two-fold serial dilution method; format: functional; settings: Candida albicans, 7535, 24 h
Pseudomonas aeruginosa = assay: Antibacterial activity against Pseudomonas aeruginosa 2742 after 24 hrs by two-fold serial dilution method; format: functional; settings: Pseudomonas aeruginosa, 2742, 24 h
Summary of the method: (§2)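 Bacteria grown to mid-log phase in Mueller-Hinton broth, diluted 1000-fold, and inoculated at 10^5 CFU/mL. Compounds were dissolved in DMSO (final ≤0.05%) and two-fold serially diluted. MIC was the lowest concentration giving complete growth inhibition after 24 h at 37 °C, with growth read as absorbance at 650 nm. Each experiment was run three times.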

Staphylococcus aureus [2] = assay: Antibacterial activity against Staphylococcus aureus 4220 after 24 hrs by two-fold serial dilution method; format: functional; settings: RN4220, 24 h; summary of the method: as §1
Staphylococcus aureus [3] = assay: Antibacterial activity against methicillin-resistant Staphylococcus aureus isolate CCARM 3167 after 24 hrs by two-fold serial dilution method; format: functional; settings: isolate CCARM 3167, 24 h
Escherichia coli [4] = assay: Antibacterial activity against Escherichia coli 1924 after 24 hrs by two-fold serial dilution method; format: functional; settings: Escherichia coli, 1924, 24 h; summary of the method: as §2
Salmonella typhimurium = assay: Antibacterial activity against Salmonella typhimurium 2421 after 24 hrs by two-fold serial dilution method; format: functional, Salmonella enterica subsp. enterica serovar Typhimurium; settings: Salmonella enterica, 2421, 24 h; summary of the method: as §2
L02 = assay: Cytotoxicity against human L02 cells assessed as growth inhibition after 24 hrs by MTT assay; format: cell-based; settings: L02, 24 h
Escherichia coli [5] = assay: Potency index, ratio of gatifloxacin MIC to compound MIC for Escherichia coli 1924; format: functional
Escherichia coli [6] = assay: Potency index, ratio of moxifloxacin MIC to compound MIC for Escherichia coli 1924; format: functional
Staphylococcus aureus [7] = assay: Potency index, ratio of gatifloxacin MIC to compound MIC for quinolone-resistant Staphylococcus aureus isolate CCARM 3505; format: functional
[8] = biological target: Dihydrofolate reductase (Staphylococcus aureus) (UniProt P0A017); assay: Inhibition of Staphylococcus aureus DHFR at 10 uM after 1.5 hrs by ELISA relative to control; settings: Staphylococcus aureus subsp. aureus RN4220
Dihydrofolate reductase (Staphylococcus aureus), sequence (P0A017 2-159 limits assumed): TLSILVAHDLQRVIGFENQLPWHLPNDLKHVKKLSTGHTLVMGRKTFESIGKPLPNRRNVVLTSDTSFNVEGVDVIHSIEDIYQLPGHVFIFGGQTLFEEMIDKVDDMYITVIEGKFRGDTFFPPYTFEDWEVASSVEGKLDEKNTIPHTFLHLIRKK

Staphylococcus aureus [9] = assay: Potency index, ratio of moxifloxacin MIC to compound MIC for quinolone-resistant Staphylococcus aureus isolate CCARM 3505; format: functional

| Compound | MIC (Staphylococcus aureus [1]) | MIC (Streptococcus mutans) | MIC (Candida albicans) | MIC (Pseudomonas aeruginosa) | MIC (Staphylococcus aureus [2]) | MIC (Staphylococcus aureus [3]) | MIC (Escherichia coli [4]) | MIC (Salmonella typhimurium) | IC50 (L02) | Ratio (Escherichia coli [5]) | Ratio (Escherichia coli [6]) | Ratio (Staphylococcus aureus [7]) | inhibition [8] | Ratio (Staphylococcus aureus [9]) |
| --- | --- | --- | --- | --- | --- | --- | --- | --- | --- | --- | --- | --- | --- | --- |
| COc1ccccc1C(=O)/C=C/c1ccc(C2N=C(N)NC(N(C)C)=N2)cc1 (centres undefined) | 64 µg/mL (≈ 170 µM) | 64 µg/mL (≈ 170 µM) | 32 µg/mL (≈ 84.8 µM) | > 64 µg/mL | 64 µg/mL | 64 µg/mL | 64 µg/mL (≈ 170 µM) | > 64 µg/mL |  |  |  |  |  |  |
| CN(C)C1=NC(c2ccc(OCc3ccc(F)cc3)cc2)N=C(N)N1 (centres undefined) | 64 µg/mL (≈ 187 µM) | 64 µg/mL (≈ 187 µM) | 64 µg/mL (≈ 187 µM) | > 64 µg/mL | 64 µg/mL | 32 µg/mL | 64 µg/mL (≈ 187 µM) | > 64 µg/mL |  |  |  |  |  |  |
| Cc1ccc(COc2ccc3cc(C4N=C(N)NC(N(C)C)=N4)ccc3c2)cc1 (centres undefined) | 2 µg/mL (≈ 5.16 µM) | 2 µg/mL (≈ 5.16 µM) | 4 µg/mL (≈ 10.3 µM) | 64 µg/mL (≈ 165 µM) | 2 µg/mL | 2 µg/mL | 2 µg/mL (≈ 5.16 µM) | 64 µg/mL (≈ 165 µM) |  |  |  |  |  |  |
| CN(C)C1=NC(c2ccc3cc(OCc4ccc(Cl)cc4)ccc3c2)N=C(N)N1 (centres undefined) | 1 µg/mL (≈ 2.45 µM) | 1 µg/mL (≈ 2.45 µM) | 1 µg/mL (≈ 2.45 µM) | 64 µg/mL (≈ 157 µM) | 1 µg/mL | 1 µg/mL | 1 µg/mL (≈ 2.45 µM) | 64 µg/mL (≈ 157 µM) |  |  |  |  |  |  |
| CN(C)C1=NC(c2ccc(OCC(=O)c3ccccc3)cc2)N=C(N)N1 (centres undefined) | > 64 µg/mL | > 64 µg/mL | > 64 µg/mL | > 64 µg/mL | > 64 µg/mL | > 64 µg/mL | > 64 µg/mL | > 64 µg/mL |  |  |  |  |  |  |
| COc1c(N2C[C@@H]3CCCN[C@@H]3C2)c(F)cc2c(=O)c(C(=O)O)cn(C3CC3)c12 [MOXIFLOXACIN] | 1 µg/mL (≈ 2.49 µM) |  |  | 0.5 µg/mL (≈ 1.25 µM) | 4 µg/mL |  |  |  |  |  |  |  |  |  |
| CN(C)C1=NC(c2ccc(/C=C/C(=O)c3ccc(Cl)cc3Cl)cc2)N=C(N)N1 (centres undefined) | 8 µg/mL (≈ 19.2 µM) | 4 µg/mL (≈ 9.61 µM) | 8 µg/mL (≈ 19.2 µM) | 64 µg/mL (≈ 154 µM) | 19.3 µM | 19.3 µM | 8 µg/mL (≈ 19.2 µM) | > 64 µg/mL | 45.1 µM |  |  |  |  |  |
| CN(C)C1=NC(c2ccc3cc(OCC(=O)c4ccccc4)ccc3c2)N=C(N)N1 (centres undefined) | 32 µg/mL (≈ 79.7 µM) | 64 µg/mL (≈ 159 µM) | 32 µg/mL (≈ 79.7 µM) | > 64 µg/mL | 32 µg/mL | 32 µg/mL | 64 µg/mL (≈ 159 µM) | > 64 µg/mL |  |  |  |  |  |  |
| Cc1ccc(COc2ccc(C3N=C(N)NC(N(C)C)=N3)cc2)cc1 (centres undefined) | 32 µg/mL (≈ 94.8 µM) | 16 µg/mL (≈ 47.4 µM) | 16 µg/mL (≈ 47.4 µM) | > 64 µg/mL | 32 µg/mL | 32 µg/mL | 16 µg/mL (≈ 47.4 µM) | > 64 µg/mL |  |  |  |  |  |  |
| CN(C)C1=NC(c2ccc3cc(OCc4ccc(Cl)cc4Cl)ccc3c2)N=C(N)N1 (centres undefined) | 0.5 µg/mL (≈ 1.13 µM) | 1 µg/mL (≈ 2.26 µM) | 1 µg/mL (≈ 2.26 µM) | 64 µg/mL (≈ 145 µM) | 1.13 µM | 2.27 µM | 0.5 µg/mL (≈ 1.13 µM) | 64 µg/mL (≈ 145 µM) | 58.9 µM | 4 | 4 | 16 | 58% | 8 |
| Cc1ccc(C(=O)/C=C/c2ccc(C3N=C(N)NC(N(C)C)=N3)cc2)cc1 (centres undefined) | 16 µg/mL (≈ 44.3 µM) | 16 µg/mL (≈ 44.3 µM) | 16 µg/mL (≈ 44.3 µM) | > 64 µg/mL | 32 µg/mL | 16 µg/mL | 32 µg/mL (≈ 88.5 µM) | > 64 µg/mL |  |  |  |  |  |  |
| CN(C)C1=NC(c2ccc(OCC(=O)c3ccc(Br)cc3)cc2)N=C(N)N1 (centres undefined) | 64 µg/mL (≈ 149 µM) | 32 µg/mL (≈ 74.4 µM) | 32 µg/mL (≈ 74.4 µM) | > 64 µg/mL | 32 µg/mL | 32 µg/mL | 64 µg/mL (≈ 149 µM) | > 64 µg/mL |  |  |  |  |  |  |
| CN(C)C1=NC(c2ccc(/C=C/C(=O)c3ccccc3)cc2)N=C(N)N1 (centres undefined) | 32 µg/mL (≈ 92.1 µM) | 32 µg/mL (≈ 92.1 µM) | 32 µg/mL (≈ 92.1 µM) | > 64 µg/mL | 32 µg/mL | 32 µg/mL | 64 µg/mL (≈ 184 µM) | > 64 µg/mL |  |  |  |  |  |  |
| CN(C)C1=NC(c2ccc(/C=C/C(=O)c3ccccc3Br)cc2)N=C(N)N1 (centres undefined) | 32 µg/mL (≈ 75.1 µM) | 16 µg/mL (≈ 37.5 µM) | 32 µg/mL (≈ 75.1 µM) | > 64 µg/mL | 64 µg/mL | 32 µg/mL | 64 µg/mL (≈ 150 µM) | > 64 µg/mL |  |  |  |  |  |  |
